Reference: publication PMC3947851 (Bioorganic & medicinal chemistry, 2012)
Values after ≈ are worked out from the molar mass of the structure shown. Counter-ions that a name gives are not always drawn.

What was measured:
SaFtsZ [1] = target: T1, SaFtsZ (Staphylococcus aureus, UniProt P0A031); experiment: FtsZ polymerization assay; type: biochemical; conditions: for Impact on SaFtsZ polymerization (A340) / Stability of compound-induced SaFtsZ polymers to added GDP: compound 40 μg/mL, 1 mM GTP; for Impact on SaFtsZ polymerization (A340): 10 μM SaFtsZ, 25 °C; for Stability of compound-induced SaFtsZ polymers to added GDP: 1 mM GDP added
T1 sequence (P0A031 1-390): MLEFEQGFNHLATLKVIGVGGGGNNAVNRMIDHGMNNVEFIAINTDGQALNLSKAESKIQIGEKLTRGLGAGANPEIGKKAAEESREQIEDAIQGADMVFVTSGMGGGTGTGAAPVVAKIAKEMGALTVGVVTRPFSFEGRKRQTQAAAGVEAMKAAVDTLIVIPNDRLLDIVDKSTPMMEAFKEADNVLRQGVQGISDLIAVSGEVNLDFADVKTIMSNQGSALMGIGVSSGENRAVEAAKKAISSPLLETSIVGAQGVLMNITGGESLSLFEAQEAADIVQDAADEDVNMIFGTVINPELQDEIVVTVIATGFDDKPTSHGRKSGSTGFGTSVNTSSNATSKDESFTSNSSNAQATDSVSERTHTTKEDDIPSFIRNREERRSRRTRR

[2] = target: microtubule-associated protein (MAP)-rich porcine β-tubulin (Sus scrofa, UniProt P02554); experiment: Tubulin polymerization assay; type: biochemical; conditions: tubulin 2 mg/mL
Summary of the method: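 MAP-rich porcine tubulin (70% tubulin, 30% MAPs) at 2 mg/mL with 1 mM GTP in 80 mM PIPES NaOH (pH 7.0), 2 mM MgCl2, 1 mM EGTA. Test compound 40 μg/mL, paclitaxel 25 μg/mL or nocodazole 10 μg/mL as comparators, or DMSO vehicle. Turbidity (A340) read continuously at 37 °C over 60 min.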

[3] = MTT cytotoxicity assay, MDCK; type: cell-based, canine; conditions: dog, MDCK cells
Summary of the method: (§1)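 MTT tetrazolium assay in 96-well plates. Cells were grown […] at 37 °C in 5% CO2 and passaged in DMEM. Each well was seeded with 1500 cells, and triplicate wells were exposed continuously to varying concentrations of test compound for four days. MTT was read at the end of day 4, and IC50 was determined.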

[4] = MTT cytotoxicity assay, HEK293; type: cell-based, human; conditions: human, HEK293 cells
Summary of the method: as §1

HEK293 cells = experiment: MTT cytotoxicity assay, HEK293; type: cell-based, human; conditions: 10 μM, MTT
Summary of the method: as §1

SaFtsZ [5] = target: T1, SaFtsZ; experiment: FtsZ GTPase assay; type: biochemical; conditions: for Concentration dependence of the impact on SaFtsZ GTPase activity: 10 μM SaFtsZ, Fig. 4
S. aureus 8325-4 (MSSA) = experiment: MIC assay, CLSI broth microdilution, MSSA; type: cell-based; conditions: Staphylococcus aureus, 24 h, read-out: MIC S. aureus 8325-4 (MSSA), lowest concentration at which growth is ≥90% inhibited, CAMH broth, 37 °C

Chain of microtubule-associated protein (MAP)-rich porcine β-tubulin (P02554 whole entry): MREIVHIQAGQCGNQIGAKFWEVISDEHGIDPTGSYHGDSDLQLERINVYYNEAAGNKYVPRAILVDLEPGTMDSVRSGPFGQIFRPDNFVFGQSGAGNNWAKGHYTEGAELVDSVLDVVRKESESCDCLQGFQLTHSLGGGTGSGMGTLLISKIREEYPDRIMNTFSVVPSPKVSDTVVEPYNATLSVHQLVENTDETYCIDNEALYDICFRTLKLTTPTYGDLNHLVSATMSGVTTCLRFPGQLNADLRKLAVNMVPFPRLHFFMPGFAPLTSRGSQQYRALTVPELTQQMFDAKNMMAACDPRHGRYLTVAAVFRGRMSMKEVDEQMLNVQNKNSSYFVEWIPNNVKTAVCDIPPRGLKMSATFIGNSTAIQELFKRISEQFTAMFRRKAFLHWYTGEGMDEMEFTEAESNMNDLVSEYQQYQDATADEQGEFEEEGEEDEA
Chain of microtubule-associated protein (MAP)-rich porcine β-tubulin (P02550 whole entry partner): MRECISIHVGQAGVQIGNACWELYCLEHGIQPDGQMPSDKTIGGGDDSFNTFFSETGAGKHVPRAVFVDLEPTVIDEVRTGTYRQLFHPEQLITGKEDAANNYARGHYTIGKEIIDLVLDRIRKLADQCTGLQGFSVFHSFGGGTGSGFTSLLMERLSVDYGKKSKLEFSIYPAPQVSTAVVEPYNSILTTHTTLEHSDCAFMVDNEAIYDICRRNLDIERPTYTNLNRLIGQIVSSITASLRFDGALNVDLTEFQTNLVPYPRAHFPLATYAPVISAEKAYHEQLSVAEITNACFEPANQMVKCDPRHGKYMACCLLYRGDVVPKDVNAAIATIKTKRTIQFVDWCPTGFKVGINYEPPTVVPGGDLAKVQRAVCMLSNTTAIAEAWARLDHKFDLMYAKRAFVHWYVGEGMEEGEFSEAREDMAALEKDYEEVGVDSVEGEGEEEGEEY

COc1ccc2cc3[n+](cc2c1OC)CCc1cc2c(cc1-3)OCO2 [Berberine, berberine, reference compound]
Impact on SaFtsZ polymerization (A340) (SaFtsZ [1]): did not significantly impact SaFtsZ polymerization

COc1cc2cc(-c3cccc(C(C)(C)C)c3)nc(C)c2cc1OC [Compound 4a, 3-(3-(t-Butyl)phenyl)-6,7-dimethoxy-1-methylisoquino line]
Impact on SaFtsZ polymerization (A340) (SaFtsZ [1]): did not significantly impact SaFtsZ polymerization

COc1cc2cc(-c3cccc(-c4ccc(-c5ccccc5)cc4)c3)[n+](C)c(C)c2cc1OC.[I-] [Compound 5b, 3-([1,1′:4′,1″-Terphenyl]-3-yl)-6,7-dimethoxy-1,2-dimethy lisoquinolin-2-ium iodide]
Impact on SaFtsZ polymerization (A340) (SaFtsZ [1]): stimulate SaFtsZ polymerization

COc1cc2cc(-c3cccc(-c4ccc(C(C)(C)C)cc4)c3)nc(C)c2cc1OC [Compound 7a, 3-(4′-(t-Butyl)-[1,1′-biphenyl]-3-yl)-6,7-dimethoxy-1-methylisoquinoline]
Impact on SaFtsZ polymerization (A340) (SaFtsZ [1]): did not significantly impact SaFtsZ polymerization

COc1cc2cc(-c3cccc(-c4ccc(C(C)(C)C)cc4)c3)[n+](C)c(C)c2cc1OC.[I-] [Compound 7b, 3-(4′-(t-Butyl)-[1,1′-biphenyl]-3-yl)-6,7-dimethoxy-1,2-dimethylisoquinolin-2-ium iodide]
Impact on polymerization of porcine β-tubulin (A340) ([2]; compound 40 μg/mL, 37 °C): neither 7b nor 19a exert a significant impact | Impact on SaFtsZ polymerization (A340) (SaFtsZ [1]): stimulate SaFtsZ polymerization | Stability of compound-induced SaFtsZ polymers to added GDP (SaFtsZ [1]): stable to the depolymerizing effects of GDP

COc1cc2cc(-c3cccc(-c4ccccc4)c3)nc(N=C(N)N)c2cc1OC [Compound 10a, 2-(3-([1,1′-biphenyl]-3-yl)-6,7-dimethoxyisoquinolin-1-yl)guanidine]
IC50 at 4 days [3]: 2200 to 3500 nM | IC50 at 4 days [4]: 2200 to 3500 nM

COc1cc2cc(-c3cccc(-c4ccccc4)c3)nc(CN=C(N)N)c2cc1OC [Compound 13a, 2-((3-([1,1′-biphenyl]-3-yl)-6,7-dimethoxyisoquinolin-1-yl)methyl)guanidine trifluo roacetate]
Human cell toxicity at the highest concentration tested (HEK293 cells): no significant human cell toxicity

COc1cc2cc(-c3cccc(-c4ccccc4)c3)nc(CCN=C(N)N)c2cc1OC [Compound 15a, 2-(2-(3-([1,1′-Biphenyl]-3-yl)-6,7-dimethoxyisoquinolin-1-yl)ethyl)guanidine]
Concentration dependence of the impact on SaFtsZ GTPase activity (SaFtsZ [5]): stimulate GTPase activity at lower concentrations, followed by inhibition at higher concentrations | Human cell toxicity at the highest concentration tested (HEK293 cells): no significant human cell toxicity | Impact on SaFtsZ polymerization (A340) (SaFtsZ [1]): stimulate SaFtsZ polymerization

COc1cc2cc(-c3cccc(C(C)(C)C)c3)nc(CN)c2cc1OC [Compound 16a, (3-(3-(t-Butyl)phenyl)-6,7-dimethoxyisoquinolin-1-yl)methanamine]
Human cell toxicity at the highest concentration tested (HEK293 cells): no significant human cell toxicity

COc1cc2cc(-c3cccc(C(C)(C)C)c3)nc(CCN)c2cc1OC [Compound 17a, 2-(3-(3-(t-Butyl)phenyl)-6,7-dimethoxyisoquinolin-1-yl)ethanamine]
IC50 at 4 days [3]: 2200 to 3500 nM | IC50 at 4 days [4]: 2200 to 3500 nM | Impact on SaFtsZ polymerization (A340) (SaFtsZ [1]): stimulate SaFtsZ polymerization | Stability of compound-induced SaFtsZ polymers to added GDP (SaFtsZ [1]): stable to the depolymerizing effects of GDP

COc1cc2cc(-c3cccc(C(C)(C)C)c3)nc(C/N=C(/C)N)c2cc1OC [Compound 18a, N′-((3-(3-(t-butyl)phenyl)-6,7-dimethoxyisoquinolin-1-yl)methyl)acetimidamide]
Concentration dependence of the impact on SaFtsZ GTPase activity (SaFtsZ [5]): stimulate GTPase activity at lower concentrations, followed by inhibition at higher concentrations | Impact on SaFtsZ polymerization (A340) (SaFtsZ [1]): stimulate SaFtsZ polymerization

COc1cc2cc(-c3cccc(C(C)(C)C)c3)nc(CN=C(N)N)c2cc1OC [Compound 19a, 2-((3-(3-(t-Butyl)phenyl)-6,7-dimethoxyisoquinolin-1-yl)methyl)guanidine]
Impact on polymerization of porcine β-tubulin (A340) ([2]; compound 40 μg/mL, 37 °C): neither 7b nor 19a exert a significant impact | Impact on SaFtsZ polymerization (A340) (SaFtsZ [1]): stimulate SaFtsZ polymerization

COc1cc2cc(-c3cccc(C(C)(C)C)c3)nc(CCN=C(N)N)c2cc1OC [Compound 20a, 2-(2-(3-(3-(t-Butyl)phenyl)-6,7-dimethoxyisoquinolin-1-yl)ethyl)guanidine]
Concentration dependence of the enhancement of SaFtsZ polymerization (SaFtsZ [1]; 20, 30 and 40 μg/mL): enhances SaFtsZ polymerization increases with increasing compound concentration | Impact on SaFtsZ polymerization (A340) (SaFtsZ [1]): stimulate SaFtsZ polymerization | Stability of compound-induced SaFtsZ polymers to added GDP (SaFtsZ [1]): stable to the depolymerizing effects of GDP | MIC (S. aureus 8325-4 (MSSA)): 2 to 4 µg/mL (≈ 4.92 to 9.84 µM)

COc1cc2cc(-c3cccc(-c4ccc(C(C)(C)C)cc4)c3)nc(CN=C(N)N)c2cc1OC [Compound 21a, 2-((3-(4′-(t-Butyl)-[1,1′-biphenyl]-3-yl)-6,7-dimethoxyisoquinolin-1-yl)methyl)guanidine trifluoroacetate]
MIC (S. aureus 8325-4 (MSSA)): 2 to 4 µg/mL

NC(=O)c1c(F)ccc(OCc2nc3cc(Cl)cnc3s2)c1F [PC190723, reference compound]
Impact on SaFtsZ polymerization (A340) (SaFtsZ [1]): stimulate SaFtsZ polymerization

CN[C@H](CC(C)C)C(=O)N[C@H]1C(=O)N[C@@H](CC(N)=O)C(=O)N[C@H]2C(=O)N[C@H]3C(=O)N[C@H](C(=O)N[C@H](C(=O)O)c4cc(O)cc(O)c4-c4cc3ccc4O)[C@H](O)c3ccc(c(Cl)c3)Oc3cc2cc(c3O[C@@H]2O[C@H](CO)[C@@H](O)[C@H](O)[C@H]2O[C@H]2C[C@](C)(N)[C@H](O)[C@H](C)O2)Oc2ccc(cc2Cl)[C@H]1O [Vancomycin, reference compound]
Percent GTPase activity (SaFtsZ [5]; 40 μg/mL, percentage of activity with vehicle (DMSO) alone, mean of two ± SD): no significant impact | Impact on SaFtsZ polymerization (A340) (SaFtsZ [1]): no impact on the polymerization of SaFtsZ

COC(=O)Nc1nc2cc(C(=O)c3cccs3)ccc2[nH]1 [nocodazole, reference compound]
Impact on polymerization of porcine β-tubulin (A340) ([2]; 10 μg/mL, positive control): produce their expected impacts on tubulin polymerization dynamics

CC(=O)O[C@H]1C(=O)[C@@]2(C)[C@H]([C@H](OC(=O)c3ccccc3)[C@]3(O)C[C@H](OC(=O)[C@H](O)[C@@H](NC(=O)c4ccccc4)c4ccccc4)C(C)=C1C3(C)C)[C@]1(OC(C)=O)CO[C@@H]1C[C@@H]2O [paclitaxel, reference compound]
Impact on polymerization of porcine β-tubulin (A340) ([2]; 25 μg/mL, positive control): produce their expected impacts on tubulin polymerization dynamics
